# Bioassay records as filed in PubChem BioAssay.
# Compounds with a hit are over-represented: about 2.1% of the library has one in this group of screens.
# MC4R antag cAMP = antagonists of human melanocortin 4 receptor (MC4R) | hit rate 0.48% among 360,000 | P32245 | AID 540295 | inhibition, % at 6.5 µM | MC4R-expressing cells, MTII-stimulated cAMP, LANCE TR-FRET;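 active = inhibition above its plate's cutoff, the mean of tested wells on that plate plus 3 SD, cut at about 29% in these data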;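 note: 0% = Melanotan II alone and 100% = Melanotan II plus saturating MCL0020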
#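 system = U2OS cells with stable human MC4R expression | also added = Melanotan II challenge after compound preincubation | dosing = one concentration, 6.5 µM nominal | incubation = compound 30 min, challenge 1 h, detection 1 h | measured by = TR-FRET with Eu-cAMP and labeled anti-cAMP, 671 nm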
# MC4R ag barr = agonists of human melanocortin 4 receptor (MC4R) beta-arrestin. U2OS MC4R beta-arrestin complementation, luminescence; percent of melanotan II response, DMSO zero. activation, % at 8.9 µM. hit rate 0.98% among 360,000. AID 540308;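 active = activation above a per-plate cutoff, the mean activation of sample wells on that plate plus 3 SD, cut at about 8% in these data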
# TLR9-MyD88 block = TLR9-MyD88 interaction inhibition; inhibition, % at 4.98 µM; hit rate 0.21% among 340,000; Q9NR96+Q99836; CHO BLA complementation TLR9-MyD88, CCF4 FRET ratio;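 active = inhibition above the mean over all tested compounds plus 3 SD, cut at about 21% in these data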;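 note: 0% = DMSO only wells and 100% = clavulanate BLA inhibitor control wells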
# NOD2-RIPK2 inh = inhibitors of human NOD2-RIPK2 interaction. O43353. CHO BLA complementation NOD2-RIPK2, CCF4 ratio. inhibition, % at 4.98 µM. hit rate 0.38% among 360,000. AID 624267; in the data active = inhibition above about 21%;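 note: 0% = vehicle only and 100% = reference blocker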
# MIN6 prolif = MIN6 beta-cell proliferation induction | hit rate 0.29% among 330,000 | MIN6 cells proliferation, ATPlite luminescence, 48 h; cells starved in 0.2% serum; 100% = growth in 10% serum | proliferation, % at 10 µM;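 active = compounds whose signal lies at least 3.5 SD above the mean of all wells on their plate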;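 note: 0% = DMSO-treated cells in low-serum medium and 100% = 10% serum control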
# TLR4-MyD88 BLA = blocks binding of human TLR4 to MyD88; HeLa CL3-4 TLR4/MyD88 BLA complementation, FRET ratio; hit rate 0.18% among 200,000; AID 861; O00206+Q99836; inhibition, % at 8.4 µM; in the data active = inhibition above about 25%;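 note: 0% = vehicle and 100% = reference inhibitor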
# Target sequence (O00206 whole entry, looked up): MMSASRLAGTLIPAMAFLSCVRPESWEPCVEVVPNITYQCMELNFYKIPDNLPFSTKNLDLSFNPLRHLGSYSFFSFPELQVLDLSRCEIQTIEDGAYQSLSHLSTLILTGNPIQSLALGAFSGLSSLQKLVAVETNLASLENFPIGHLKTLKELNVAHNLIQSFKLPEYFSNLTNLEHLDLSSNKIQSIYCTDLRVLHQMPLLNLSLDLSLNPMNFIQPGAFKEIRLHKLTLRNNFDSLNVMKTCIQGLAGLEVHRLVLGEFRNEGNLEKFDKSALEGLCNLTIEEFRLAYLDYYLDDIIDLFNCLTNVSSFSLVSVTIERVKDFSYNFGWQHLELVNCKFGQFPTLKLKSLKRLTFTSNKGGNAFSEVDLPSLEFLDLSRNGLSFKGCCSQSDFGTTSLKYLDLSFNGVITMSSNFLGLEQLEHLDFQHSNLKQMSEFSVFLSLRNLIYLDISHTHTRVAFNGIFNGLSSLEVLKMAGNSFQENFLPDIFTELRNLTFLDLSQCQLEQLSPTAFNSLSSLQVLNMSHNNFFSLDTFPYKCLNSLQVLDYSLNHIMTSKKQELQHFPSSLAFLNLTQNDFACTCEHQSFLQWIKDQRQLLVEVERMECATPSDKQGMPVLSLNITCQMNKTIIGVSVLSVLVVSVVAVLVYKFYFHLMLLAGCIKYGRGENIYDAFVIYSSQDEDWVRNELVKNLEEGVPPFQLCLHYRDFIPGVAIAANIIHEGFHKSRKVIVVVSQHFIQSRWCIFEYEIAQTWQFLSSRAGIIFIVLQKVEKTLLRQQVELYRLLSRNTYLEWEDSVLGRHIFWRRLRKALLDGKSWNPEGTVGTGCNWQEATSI
# Target sequence (Q99836 whole entry, looked up): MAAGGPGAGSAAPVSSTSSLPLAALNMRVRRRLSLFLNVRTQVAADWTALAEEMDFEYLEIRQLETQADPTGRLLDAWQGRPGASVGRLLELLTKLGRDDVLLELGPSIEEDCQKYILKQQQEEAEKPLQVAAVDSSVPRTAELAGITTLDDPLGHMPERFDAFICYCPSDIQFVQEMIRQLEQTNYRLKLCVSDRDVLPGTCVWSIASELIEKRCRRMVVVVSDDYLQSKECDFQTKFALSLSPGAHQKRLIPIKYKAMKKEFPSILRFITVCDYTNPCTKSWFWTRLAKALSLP
# An asterisk follows results filed as active; . = no result shown.
SMILES,MC4R antag cAMP,MC4R ag barr,TLR9-MyD88 block,NOD2-RIPK2 inh,MIN6 prolif,TLR4-MyD88 BLA
COc1cccc(NC(=O)Nc2nc(-c3ccc(OC)c(OC)c3)cs2)c1,3,19*,6,7,-2,.
COc1ccc(CCC(C)NCCc2ccc(Cl)cc2Cl)cc1 (centres undefined),-4,9.2*,-8,-3,-5,.
COC(=O)Cn1c(O)c(N=NC(=O)CNC(=O)c2ccncc2)c2ccccc21,4,2,-9,-5,-1,.
Cc1ccc2c(cnn2C(=O)CCCC(=O)NCc2ccc(Cl)cc2)c1,-6,8.6*,-3,-3,-1,.
COc1cc(NC(=O)c2cc(Cl)ccc2Cl)ccc1-c1cc2ccccc2oc1=O,-2,14*,-2,-9,-3,4
COc1cc(NC(=O)c2cc3ccccc3o2)c(OC)cc1Br,2,20*,3,-9,3,-15
O=C(c1cc2ccccc2o1)N1CCN(S(=O)(=O)c2ccc(F)c(F)c2F)CC1,3,8.2*,-8,-7,2,.
COc1cccc(CNc2ccc3[nH]c(=O)[nH]c3c2)c1OCc1ccccc1F,24,0,-17,5,-3,.
COc1ccccc1C1=NOC(Cn2c(NCCOCCO)nc3c2c(=O)n(C)c(=O)n3C)C1 (centres undefined),-2,3,.,-4,0,.
COc1ccc(C2C(O)C(c3c[nH]c4ccccc34)=NN2C(=O)CCl)cc1 (centres undefined),12,16*,-4,1,-4,.
CCCc1ccc(OCc2nc(-c3ccc(NC(=O)c4ccco4)cc3)no2)cc1,6,5,0,-7,-3,7
CCCCn1c(SCC(=O)NCc2ccco2)nc2c(sc3ccccc32)c1=O,-2,4,-10,-1,-1,-2
O=C1ON=C(c2ccccc2)/C1=C/c1ccc(O)c(O)c1,9,-2,4,-15,-2,.
Cc1ccc(OCC(=O)Nc2ccc(O)c(-c3nc4ccccc4o3)c2)cc1,2,8.6*,-1,-3,-4,-2
N#Cc1ccsc1NC(=O)C1=COCCO1,9,-2,-9,-9,4,.
COc1ccc(OCCN2C(=O)c3ccccc3C2=O)c([N+](=O)[O-])c1,-1,-4,9,-5,-3,.
CCOc1ccc(Nc2oc(-c3ccc(Cl)cc3)nc2C#N)cc1,-14,8.9*,6,-13,-2,1
O=C(NCc1ccccc1Cl)c1ccc(-c2ccccc2)cc1,5,9.3*,6,8,-1,-4
CCOC1=C2CN(S(=O)(=O)c3ccc(C)cc3)[C@H](c3cccc(Cl)c3)C[C@@H]2N(S(=O)(=O)c2ccccc2[N+](=O)[O-])[C@H](c2ccccc2)C1,.,.,.,-13,.,.
O=C(Nc1ccccc1)c1ccc(-c2ccccc2Cl)o1,3,8.5*,-5,-6,-3,-2
COc1cc2c(cc1NC(=O)CSc1nnnn1-c1ccccc1)oc1ccccc12,10,37*,2,4,-1,5
Cc1cccc(NC(=O)COC(=O)c2nn(-c3ccccc3C(F)(F)F)cc2O)c1C,4,0,4,-1,.,.
CNc1ccc(-c2cccc(C#N)c2)cn1,-8,0,.,-10,.,.
CC12CC3(C)CC(C)(C1)CC(C(=O)NC(=S)N1CCOCC1)(C2)C3,7,8.7*,-2,-2,4,-10
CN(C)c1ccc(/C=C2\N=C(C(C)(C)C)OC2=O)cc1,18,-3,-4,-13,-2,.
SMILES,MC4R antag cAMP,MC4R ag barr,TLR9-MyD88 block,NOD2-RIPK2 inh,MIN6 prolif,TLR4-MyD88 BLA
OC(CNCC1CCCO1)Cn1c2ccccc2c2ccccc21 (centres undefined),-5,-2,-11,-1,-2,-6
Cc1ccc(N2C(=O)/C(=C\c3ccco3)SC2=S)cc1,10,10*,-8,5,-2,-4
C=CCn1c(SCC(=O)Nc2ccc(-c3nc4ccc(C)cc4s3)cc2)nnc1-c1ccccc1,-12,38*,0,-2,.,-5
O=C(CCl)N(CCc1ccccc1)CCc1ccccc1,5,8.3*,5,4,-4,.
O=C(O)COc1cccc(NC(=O)c2ccccc2)c1,10,-1,8,-5,-2,-8
O=C(O)CCn1cc(/C=C/C(=O)c2ccc(Cl)cc2)c(-c2ccc(Br)cc2)n1,35*,-1,-2,8,.,-1
COc1ccccc1N/C(=N/S(=O)(=O)c1ccc(C)cc1)c1ccc(Cl)cc1,30*,0,-3,3,0,-7
O=C(Nc1ccncc1)C1c2ccccc2Oc2ccccc21,-2,-3,-5,3,-3,3
N#Cc1c2ccc(OCC(N)=O)cc2n2ccccc12,-1,-3,13,7,8.1*,18
c1ccc(CNc2nc(-c3ccccc3)nc3ccccc23)cc1,-1,2,4,-2,-5,.
COc1cccc(-c2cnc(C(O)c3c(C)cccc3C)[nH]2)c1 (centres undefined),0,0,.,1,.,.
CCN(CC)C(=O)COc1ccc(/C=N/NC(=O)c2cc(-c3ccccc3OC)nc3ccccc23)cc1OC,5,4,-5,-8,-1,.
COc1cccc(C(C(=O)NC2CCCC2)N2CCN(c3cc(C)nc4ccccc34)CC2)c1OC (centres undefined),.,.,.,11,.,.
CCC(C)[C@H](NC(=O)C1CC(=O)N(c2ccc(OC)cc2)C1)C(=O)NC1CCCC1 (some centres undefined),4,-2,-2,3,0,.
COc1cc(C2c3cc(O)c(OC)cc3CC(C(=O)O)C2CO)ccc1O (centres undefined),4,-2,10,-8,.,.
O=C(NCc1cccnc1)C(=O)Nc1nccs1,.,.,.,.,-1,2
CCOC(=O)C1=C(c2ccccc2)NC(=O)NC1c1ccc(O)c(Cl)c1 (centres undefined),9,52*,-8,4,-1,.
CCOc1cc(-c2noc(-c3ccncc3)n2)cc(Br)c1OC,9,-1,-7,9,0,4
O=S(=O)(NCC1CCCO1)c1cc(Cl)ccc1Br (centres undefined),1,0,-1,8,-2,-15
CSC(SC)=C(C#N)C(=O)c1ccccc1,38*,24*,-10,1,-4,.
CCOC(=O)Cn1c(=O)oc2cc(S(=O)(=O)N3CCCc4ccccc43)ccc21,30*,-1,-4,-6,-3,-4
Cc1ccc(OCC(=O)NNC(=O)c2cc(S(=O)(=O)N(C)C)ccc2N2CCCC2)cc1,-11,-1,-11,-3,.,.
COc1ccccc1CNC(=O)c1cc(-c2cc(F)ccc2OC(C)C)n[nH]1,0,0,.,-7,.,.
